# Key:
# [1] = target: Prostacyclin receptor (Homo sapiens, UniProt P43119); experiment: Displacement of [3H]Iloprost from human prostanoid IP receptor expressed in CHO cells after 30 mins by liquid scintillation counting; assay type: cell-based
# Outline: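 Membranes from CHO cells stably expressing hIP were incubated with 5.0 nM [³H]iloprost and graded compound concentrations in 50 mM Tris-HCl (1 mM EDTA, 10 mM MgCl₂, pH 7.5) for 30 min at room temperature. Filters (GF/B) were washed with ice-cold Tris/NaCl pH 7.5, dried 60 min at 60 °C, and counted. Nonspecific binding used excess unlabeled iloprost. Ki = IC50/(1+[L]/Kd).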
# [2] = Kinetic solubility of the compound; assay type: physicochemical; details: read-out: Kinetic_solubility
# [3] = target: T1, Prostaglandin D2 receptor (Mus musculus, UniProt P70263); experiment: Antagonist activity at mouse prostanoid DP receptor expressed in CHO cells assessed as inhibition of PGD2-induced intracellular cAMP production after 10 mins by enzyme immunoassay; assay type: functional, cell-based
# T1 sequence (P70263 whole entry): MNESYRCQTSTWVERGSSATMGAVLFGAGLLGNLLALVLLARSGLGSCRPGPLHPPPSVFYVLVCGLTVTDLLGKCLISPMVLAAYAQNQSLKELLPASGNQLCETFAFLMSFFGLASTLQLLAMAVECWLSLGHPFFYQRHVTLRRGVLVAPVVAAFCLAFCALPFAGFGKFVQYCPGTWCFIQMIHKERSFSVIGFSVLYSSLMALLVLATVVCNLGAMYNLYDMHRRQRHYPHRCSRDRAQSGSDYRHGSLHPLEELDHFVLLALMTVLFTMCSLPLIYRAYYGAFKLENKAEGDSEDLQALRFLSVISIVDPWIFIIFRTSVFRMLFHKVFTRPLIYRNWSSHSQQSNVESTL
# Outline: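 CHO cells expressing mDP seeded at 1 × 10⁵ cells/well and grown 2 days. They were rinsed and preincubated ~10 min at 37 °C in MEM with 2 µM diclofenac, then ~10 min in assay medium (MEM, 0.1% BSA, 1 mM IBMX, 2 µM diclofenac). Compound plus 10 nM PGD₂ was added for 10 min at 37 °C. TCA stop, tri-n-octylamine/chloroform extraction, cAMP by EIA. IC50 taken from % of maximal cAMP rise without compound.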
# [4] = Total clearance in rat at 1 mg/kg, iv administered as single dose; assay type: ADME, organism-based; parameters: dose 1 mg/kg, route intravenous; details: in vivo
# Outline: (§1)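 Fasted male rats (n = 3) received a single 1 mg/kg iv dose in 30% HP-β-CD with 5% DMSO and 1 eq NaHCO₃. Jugular blood was drawn into heparin before dosing and at 5, 15, 30 min and 1, 2, 4, 6, 8, 24 h. Plasma was obtained by centrifugation at 4 °C. Parameters came from the plasma concentration-time course.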
# [5] = Half life in rat at 1 mg/kg, po administered as single dose; assay type: ADME, organism-based; parameters: dose 1 mg/kg, route oral; details: in vivo
# Outline: (§2)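 Fasted male rats (n = 3) received a single oral 1 mg/kg dose in 0.5% methylcellulose. Jugular blood was drawn into heparin before dosing and at 15, 30 min and 1, 2, 4, 6, 8, 24 h. Plasma was separated at 4 °C. Parameters came from the plasma concentration-time course.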
# [6] = target: T2, Prostaglandin D2 receptor (Homo sapiens, UniProt Q13258); experiment: Antagonist activity at prostanoid DP receptor in human platelet rich plasma assessed as inhibition of PGD2-induced intracellular cAMP production after 10 mins by enzyme immunoassay; assay type: functional, cell-based; details: in the assay text read “after 15 mins” for “after 10 mins”
# T2 sequence (Q13258 whole entry): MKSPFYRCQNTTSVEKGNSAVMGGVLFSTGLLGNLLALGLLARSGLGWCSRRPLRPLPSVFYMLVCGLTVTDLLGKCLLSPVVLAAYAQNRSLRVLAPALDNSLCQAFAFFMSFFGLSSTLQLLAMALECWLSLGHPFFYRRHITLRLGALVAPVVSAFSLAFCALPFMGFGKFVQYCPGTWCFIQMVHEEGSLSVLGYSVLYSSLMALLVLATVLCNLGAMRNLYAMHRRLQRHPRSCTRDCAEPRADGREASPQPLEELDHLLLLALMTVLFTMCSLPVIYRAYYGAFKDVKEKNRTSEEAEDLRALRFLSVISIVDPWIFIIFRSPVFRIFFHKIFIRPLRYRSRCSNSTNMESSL
# Outline: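 Human PRP with EDTA (~10 mmol/L) was spun at 1500 G for 15 min. Platelets were resuspended in PPP at 5.0 × 10⁵/µL with IBMX (8 mmol/L final) and an EP3 antagonist, then held 5 min at 37 °C. Compound was added for 10 min at 37 °C, then PGD₂ (3 µmol/L final) for 15 min. TCA stop, tri-n-octylamine extraction, cAMP EIA. IC50 derived from inhibition ratio.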
# [7] = target: T1, Prostaglandin D2 receptor; experiment: Displacement of [3H]-PGD2 from mouse DP receptor expressed in CHO cells after 20 mins by liquid scintillation counting; assay type: cell-based
# Outline: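 CHO-mDP membranes were incubated with 2.5 nM [³H]PGD₂ and graded compound concentrations in 25 mM HEPES-NaOH (1 mM EDTA, 5 mM MgCl₂, 10 mM MnCl₂, pH 7.4) for 20 min at room temperature. Bound ligand was collected on GF/B filters and washed with ice-cold Tris/NaCl/0.01% BSA, pH 7.4. Nonspecific binding was defined with excess unlabeled PGD₂. IC50 came from the regression curve; Ki = IC50/(1+[L]/Kd).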
# [8] = Oral bioavailability in rat at 1 mg/kg administered as single dose; assay type: ADME, organism-based; details: in vivo
# Outline: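 Fasted male rats (n = 3) were given 1 mg/kg orally in 0.5% methylcellulose and 1 mg/kg iv in 30% HP-β-CD/5% DMSO/NaHCO₃, each as a single dose. Plasma from serial jugular samples was analysed. Bioavailability was derived from oral versus iv exposure, corrected for dose (D_po, D_iv).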
# [9] = Cmax in rat at 1 mg/kg, po administered as single dose; details: in vivo
# [10] = tested on: Cavia porcellus; experiment: Inhibition of OVA-induced vascular permeability in Hartley guinea pig conjunctiva at 1 mg/kg, po administered 1 hr before antigen challenge measured after 30 mins; assay type: functional
# Outline: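 Male Hartley guinea pigs were sensitized ip with OVA (1 mg) plus inactivated B. pertussis. Two weeks later they were challenged topically with OVA (1%, 20 µL/eye), followed at once by Evans blue (20 mg/kg iv). Compound was given orally 1 h before challenge (n = 7). After 30 min the conjunctiva was removed, dye was extracted in DMF at 37 °C, and A620 was read against a standard curve. Dunnett's test was used.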
# [11] = AUC (0 to infinity) in rat at 1 mg/kg, po administered as single dose; assay type: ADME, organism-based; parameters: time infinity, dose 1 mg/kg, route oral; details: plasma
# Outline: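 Fasted male rats (n = 3) given a single oral dose of 1 mg/kg in 0.5% MC. Heparinized jugular vein blood sampled pre-dose and at 15, 30 min and 1, 2, 4, 6, 8, 24 h. Plasma separated by centrifugation at 4 °C and kept at -80 °C. AUC derived from the plasma concentration–time profile.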
# [12] = Volume of distribution at steady state in rat at 1 mg/kg, iv administered as single dose; assay type: ADME, organism-based; parameters: dose 1 mg/kg, route intravenous; details: in vivo, read-out: Vdss; outline: as §1
# [13] = AUC (0 to infinity) in rat at 1 mg/kg, iv administered as single dose; assay type: ADME, organism-based; parameters: time infinity, dose 1 mg/kg, route intravenous; details: plasma
# Outline: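 Single IV dose of 1 mg/kg to fasted male rats (n = 3). Vehicle: 30% HP-b-CD containing 5% DMSO with NaHCO3 (1 eq). Jugular vein blood taken in heparinized syringe pre-dose and at 5, 15, 30 min and 1, 2, 4, 6, 8, 24 h. Plasma obtained by centrifugation at 4 °C and stored at -80 °C. AUC derived from the plasma concentration–time course.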
# [14] = Half life in rat at 1 mg/kg, iv administered as single dose; assay type: ADME, organism-based; parameters: dose 1 mg/kg, route intravenous; details: in vivo; outline: as §1
# [15] = tested on: Cavia porcellus; experiment: Inhibition of PGD2-induced vascular permeability in Hartley guinea pig conjunctiva at 0.1 mg/kg, po administered 1 hr before antigen challenge measured after 30 mins; assay type: functional
# Outline: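 Guinea pigs (n = 8) were dosed orally 1 h before topical PGD₂ challenge (20 µL/eye). 5% Evans blue (1 mL/kg iv) was given immediately after challenge. After 30 min the conjunctiva was excised and dye extracted in DMF at 37 °C, with absorbance read at 620 nm. Dunnett's test versus control.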
# [16] = Cmax in rat at 1 mg/kg, po administered as single dose; assay type: ADME, organism-based; parameters: dose 1 mg/kg, route oral; details: in vivo; outline: as §2
# Sequence of Prostacyclin receptor (P43119 whole entry): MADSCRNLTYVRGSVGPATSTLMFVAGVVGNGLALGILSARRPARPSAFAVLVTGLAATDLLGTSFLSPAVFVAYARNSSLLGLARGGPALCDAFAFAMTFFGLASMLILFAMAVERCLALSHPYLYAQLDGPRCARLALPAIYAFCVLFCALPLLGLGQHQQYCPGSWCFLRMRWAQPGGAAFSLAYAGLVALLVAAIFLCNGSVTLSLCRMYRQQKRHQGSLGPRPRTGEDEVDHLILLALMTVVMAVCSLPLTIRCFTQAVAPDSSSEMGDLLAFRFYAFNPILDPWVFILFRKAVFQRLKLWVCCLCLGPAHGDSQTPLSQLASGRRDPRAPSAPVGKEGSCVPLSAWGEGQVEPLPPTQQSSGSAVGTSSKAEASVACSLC
SMILES,Ki [1],solubility kinetic [2],IC50 [3],IC50 [6],also measured
Cc1cc(C(=O)Nc2cc(CC(=O)O)ccc2Cl)c(C)cc1OC[C@@H]1CN(C)c2ccccc2O1,1.8 µM,17 µg/mL,5.1 nM,,
Cc1cc(OC[C@@H]2CN(C)c3ccccc3O2)cc(C)c1C(=O)Nc1cc(CC(=O)O)ccc1Cl,> 10 µM,407 µg/mL,7.6 nM,4.4 nM,clearance [4]: 1.6 mL/min/kg; half-life [5]: 348 min; Ki [7]: 6.4 nM; bioavailability [8]: 72%; Cmax [9]: 930 ng/mL; inhibition in vivo at 1 mg/kg [10]: 46%; AUC(0-inf) [11]: 8120 ng·h/mL; Vd [12]: 0.622 L/kg; AUC(0-inf) [13]: 11300 ng·h/mL; half-life [14]: 372 min; inhibition in vivo at 0.1 mg/kg [15]: 55%
Cc1cc(OC[C@@H]2COc3ccccc3O2)cc(C)c1C(=O)Nc1cc(CC(=O)O)ccc1Cl,> 10 µM,,4.3 nM,,
Cc1cc(OC[C@@H]2COc3ccccc32)cc(C)c1C(=O)Nc1cc(CC(=O)O)ccc1Cl,> 10 µM,,1.5 nM,,
Cc1cc(OC[C@@H]2Cc3ccccc3O2)cc(C)c1C(=O)Nc1cc(CC(=O)O)ccc1Cl,> 10 µM,,14 nM,,
Cc1cc(OCC2Oc3ccccc3O2)cc(C)c1C(=O)Nc1cc(CC(=O)O)ccc1Cl,> 10 µM,,27 nM,,
CN1C[C@@H](COc2ccc(C(=O)Nc3cc(C(C)(C)C(=O)O)ccc3Cl)c(Cl)c2)Oc2ccccc21,3.3 µM,139 µg/mL,7 nM,280 nM,
Cc1cc(C(=O)Nc2cc(C(C)(C)C(=O)O)ccc2Cl)c(C)cc1OC[C@@H]1CN(C)c2ccccc2O1,3.3 µM,,43 nM,32 nM,
Cc1cc(OC[C@@H]2CN(C)c3ccccc3O2)cc(C)c1C(=O)Nc1cc(C(C)(C)C(=O)O)ccc1Cl,> 10 µM,490 µg/mL,0.7 nM,8.1 nM,clearance [4]: 1.8 mL/min/kg; half-life [5]: 336 min; bioavailability [8]: 87%; Cmax [16]: 1670 ng/mL; AUC(0-inf) [11]: 8280 ng·h/mL; Vd [12]: 0.669 L/kg; AUC(0-inf) [13]: 9520 ng·h/mL; half-life [14]: 390 min; inhibition in vivo at 0.1 mg/kg [15]: 58%
Cc1cc(C(=O)Nc2cc(C3(C(=O)O)CC3)ccc2Cl)c(C)cc1OC[C@@H]1CN(C)c2ccccc2O1,1.7 µM,,26 nM,19 nM,
Cc1cc(OC[C@@H]2CN(C)c3ccccc3O2)cc(C)c1C(=O)Nc1cc(C2(C(=O)O)CC2)ccc1Cl,> 10 µM,321 µg/mL,1 nM,,
CN1C[C@@H](COc2ccc(C(=O)Nc3cc(C(F)(F)C(=O)O)ccc3Cl)c(Cl)c2)Oc2ccccc21,0.52 µM,,14 nM,,
Cc1ccc2c(c1)[C@H](COc1cc(C)c(C(=O)Nc3cc(CC(=O)O)ccc3Cl)c(C)c1)CO2,> 10 µM,,24 nM,,
Cc1cc2c(CC(=O)O)cccc2n1C(=O)c1ccc(OC[C@@H]2CN(C)c3ccccc3O2)cc1,,8.2 µg/mL,,57 nM,inhibition in vivo at 0.1 mg/kg [15]: 67%

# — ChEMBL document CHEMBL1914355, “Discovery of new orally active prostaglandin D2 receptor antagonists” (Bioorg Med Chem, 2011)
